Values after ≈ are worked out from the molar mass of the structure shown. Active and inactive are the calls of the source. The calls are words filed in the database; no cut-off is given here.
How the values were obtained:
[1] = target: T1, Casein kinase II subunit alpha (Homo sapiens, UniProt P68400); test: Inhibition of CK2alpha in human HCT116 cells assessed as decrease in AKT phosphorylation at S129 residue after 3 to 24 hrs
SW480 = test: Antiproliferative activity against human SW480 cells by alamar blue assay; type: functional
In short: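 SW480 proliferation was measured with the Alamar Blue read-out, and GI50 is reported in μM.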

[2] = target: Glycogen synthase kinase-3 beta (Homo sapiens, UniProt P49841); test: Inhibition of GSK3beta
HCT-116 [3] = test: Growth inhibition of human HCT116 cells after 72 hrs by alamar blue assay; type: functional; conditions: HCT-116, 72 h
In short: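 HCT-116 proliferation was read out by Alamar Blue. GI50 is reported in μM as the mean of at least three experiments.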

[4] = target: Homeodomain-interacting protein kinase 2 (Homo sapiens, UniProt Q9H2X6); test: Inhibition of HipK2
[5] = target: Cyclin-dependent kinase 2 (Homo sapiens, UniProt P24941); test: Inhibition of CDK2
[6] = target: T1, Casein kinase II subunit alpha; test: Inhibition of full length N-terminus His-tagged human CK2alpha expressed in insect Sf21 cells using BODIPY-FL-RRRDDDSDDD-CONH2 as substrate after 20 mins
[7] = Aqueous solubility of the compound; type: physicochemical; conditions: buffer
In short: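 Solubility was determined in aqueous medium at pH 7.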

[8] = Lipophilicity, log D of the compound; type: physicochemical; conditions: octanol/water
[9] = Fraction unbound in human plasma; type: ADME, cell-free
[10] = AUC in rat at 10 mg/kg, po; type: ADME, organism-based; design: dose 10 mg/kg, route oral; conditions: plasma
In short: (§1)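 Rats received one oral dose of 10 mg/kg, and pharmacokinetic parameters were derived from that single administration.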

MDR1 [11] = test: Apparent permeability from apical to basolateral side in pig LLC-PK1 cells expressing MDR1; type: ADME, cell-based, Sus scrofa
[12] = Intrinsic clearance in rat liver microsomes; type: ADME, Microsome; conditions: read-out: CLH
Cytochrome P450 1A2 = target: T2, Cytochrome P450 1A2 (Homo sapiens, UniProt P05177); test: Inhibition of CYP1A2; type: ADME
T2 sequence (P05177 whole entry): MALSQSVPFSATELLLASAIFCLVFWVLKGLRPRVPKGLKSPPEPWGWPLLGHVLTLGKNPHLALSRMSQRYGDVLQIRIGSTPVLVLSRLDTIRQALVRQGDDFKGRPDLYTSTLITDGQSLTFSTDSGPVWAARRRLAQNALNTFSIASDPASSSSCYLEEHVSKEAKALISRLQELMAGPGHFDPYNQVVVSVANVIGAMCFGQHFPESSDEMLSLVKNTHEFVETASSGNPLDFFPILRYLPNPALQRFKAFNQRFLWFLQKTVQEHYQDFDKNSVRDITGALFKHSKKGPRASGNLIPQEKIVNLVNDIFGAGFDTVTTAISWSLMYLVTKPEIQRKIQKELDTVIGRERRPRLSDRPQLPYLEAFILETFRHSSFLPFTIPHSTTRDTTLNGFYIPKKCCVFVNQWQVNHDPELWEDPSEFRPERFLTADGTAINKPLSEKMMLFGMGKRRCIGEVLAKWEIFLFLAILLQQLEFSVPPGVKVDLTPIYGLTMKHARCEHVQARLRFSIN

HCT-116 [13] = test: Induction of apoptosis in human HCT116 cells assessed as caspase activation; type: functional, cell-based
[14] = Oral bioavailability in rat at 10 mg/kg; type: ADME, organism-based; conditions: in vivo
In short: as §1

[15] = target: Voltage-gated inwardly rectifying potassium channel KCNH2 (Homo sapiens, UniProt Q12809); test: Inhibition of human Erg
[16] = Clearance in rat at 10 mg/kg, po; type: ADME, organism-based; design: dose 10 mg/kg, route oral; conditions: in vivo
In short: as §1

MDR1 [17] = test: Apparent permeability from apical to basolateral side in MDCK cells expressing MDR1; type: ADME, cell-based, Canis lupus familiaris; conditions: dog

Glycogen synthase kinase-3 beta, sequence (P49841 whole entry): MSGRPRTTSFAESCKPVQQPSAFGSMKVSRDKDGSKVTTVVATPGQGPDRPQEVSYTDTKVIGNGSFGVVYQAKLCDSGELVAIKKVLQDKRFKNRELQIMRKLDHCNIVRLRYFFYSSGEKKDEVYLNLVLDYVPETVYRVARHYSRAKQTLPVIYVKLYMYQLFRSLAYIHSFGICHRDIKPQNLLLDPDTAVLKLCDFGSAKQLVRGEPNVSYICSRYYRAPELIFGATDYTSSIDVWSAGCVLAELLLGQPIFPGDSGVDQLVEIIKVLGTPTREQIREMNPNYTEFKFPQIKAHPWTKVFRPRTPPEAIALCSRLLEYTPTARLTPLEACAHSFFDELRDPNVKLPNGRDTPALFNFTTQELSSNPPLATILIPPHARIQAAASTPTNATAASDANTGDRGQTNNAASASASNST
T1 sequence (P68400 whole entry): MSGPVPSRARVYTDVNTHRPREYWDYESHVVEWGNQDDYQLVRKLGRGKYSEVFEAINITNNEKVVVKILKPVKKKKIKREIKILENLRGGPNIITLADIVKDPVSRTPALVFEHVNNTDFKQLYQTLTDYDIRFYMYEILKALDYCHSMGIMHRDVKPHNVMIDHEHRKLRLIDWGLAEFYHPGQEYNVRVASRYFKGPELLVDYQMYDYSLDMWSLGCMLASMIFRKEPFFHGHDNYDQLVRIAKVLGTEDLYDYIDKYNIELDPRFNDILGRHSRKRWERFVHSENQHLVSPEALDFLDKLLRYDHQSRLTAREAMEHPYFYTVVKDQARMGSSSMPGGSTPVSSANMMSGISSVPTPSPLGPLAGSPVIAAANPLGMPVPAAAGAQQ
Homeodomain-interacting protein kinase 2, sequence (Q9H2X6 whole entry): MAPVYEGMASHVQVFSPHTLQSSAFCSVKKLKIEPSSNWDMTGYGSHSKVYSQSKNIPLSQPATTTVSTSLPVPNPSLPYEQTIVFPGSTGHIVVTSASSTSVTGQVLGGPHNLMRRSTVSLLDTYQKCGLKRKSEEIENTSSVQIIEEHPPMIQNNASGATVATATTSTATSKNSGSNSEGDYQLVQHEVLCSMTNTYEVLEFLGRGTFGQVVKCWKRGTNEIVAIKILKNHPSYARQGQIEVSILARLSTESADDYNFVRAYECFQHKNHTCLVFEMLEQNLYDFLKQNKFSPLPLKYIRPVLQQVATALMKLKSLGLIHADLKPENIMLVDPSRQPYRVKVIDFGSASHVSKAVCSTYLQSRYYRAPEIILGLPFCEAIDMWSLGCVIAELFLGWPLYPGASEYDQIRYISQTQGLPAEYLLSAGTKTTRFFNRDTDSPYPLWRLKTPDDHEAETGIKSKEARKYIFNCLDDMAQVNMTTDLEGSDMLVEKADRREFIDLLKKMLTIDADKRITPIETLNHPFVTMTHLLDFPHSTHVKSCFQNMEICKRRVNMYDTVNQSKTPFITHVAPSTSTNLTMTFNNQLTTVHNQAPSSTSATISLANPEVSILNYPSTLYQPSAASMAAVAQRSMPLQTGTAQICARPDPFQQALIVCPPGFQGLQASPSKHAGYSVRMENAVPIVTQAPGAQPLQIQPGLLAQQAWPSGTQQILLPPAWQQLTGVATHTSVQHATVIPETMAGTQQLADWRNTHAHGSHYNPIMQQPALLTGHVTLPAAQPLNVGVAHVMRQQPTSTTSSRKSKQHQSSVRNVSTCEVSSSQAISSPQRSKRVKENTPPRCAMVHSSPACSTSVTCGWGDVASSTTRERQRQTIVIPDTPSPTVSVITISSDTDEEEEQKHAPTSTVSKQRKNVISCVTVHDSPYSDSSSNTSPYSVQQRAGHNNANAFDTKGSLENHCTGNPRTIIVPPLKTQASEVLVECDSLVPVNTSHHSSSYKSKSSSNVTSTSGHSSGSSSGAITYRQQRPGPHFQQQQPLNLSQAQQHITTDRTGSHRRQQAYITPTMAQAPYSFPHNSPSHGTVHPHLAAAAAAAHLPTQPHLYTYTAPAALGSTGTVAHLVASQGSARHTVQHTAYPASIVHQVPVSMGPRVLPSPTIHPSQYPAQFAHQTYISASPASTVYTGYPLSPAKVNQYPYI
Voltage-gated inwardly rectifying potassium channel KCNH2, sequence (Q12809 whole entry): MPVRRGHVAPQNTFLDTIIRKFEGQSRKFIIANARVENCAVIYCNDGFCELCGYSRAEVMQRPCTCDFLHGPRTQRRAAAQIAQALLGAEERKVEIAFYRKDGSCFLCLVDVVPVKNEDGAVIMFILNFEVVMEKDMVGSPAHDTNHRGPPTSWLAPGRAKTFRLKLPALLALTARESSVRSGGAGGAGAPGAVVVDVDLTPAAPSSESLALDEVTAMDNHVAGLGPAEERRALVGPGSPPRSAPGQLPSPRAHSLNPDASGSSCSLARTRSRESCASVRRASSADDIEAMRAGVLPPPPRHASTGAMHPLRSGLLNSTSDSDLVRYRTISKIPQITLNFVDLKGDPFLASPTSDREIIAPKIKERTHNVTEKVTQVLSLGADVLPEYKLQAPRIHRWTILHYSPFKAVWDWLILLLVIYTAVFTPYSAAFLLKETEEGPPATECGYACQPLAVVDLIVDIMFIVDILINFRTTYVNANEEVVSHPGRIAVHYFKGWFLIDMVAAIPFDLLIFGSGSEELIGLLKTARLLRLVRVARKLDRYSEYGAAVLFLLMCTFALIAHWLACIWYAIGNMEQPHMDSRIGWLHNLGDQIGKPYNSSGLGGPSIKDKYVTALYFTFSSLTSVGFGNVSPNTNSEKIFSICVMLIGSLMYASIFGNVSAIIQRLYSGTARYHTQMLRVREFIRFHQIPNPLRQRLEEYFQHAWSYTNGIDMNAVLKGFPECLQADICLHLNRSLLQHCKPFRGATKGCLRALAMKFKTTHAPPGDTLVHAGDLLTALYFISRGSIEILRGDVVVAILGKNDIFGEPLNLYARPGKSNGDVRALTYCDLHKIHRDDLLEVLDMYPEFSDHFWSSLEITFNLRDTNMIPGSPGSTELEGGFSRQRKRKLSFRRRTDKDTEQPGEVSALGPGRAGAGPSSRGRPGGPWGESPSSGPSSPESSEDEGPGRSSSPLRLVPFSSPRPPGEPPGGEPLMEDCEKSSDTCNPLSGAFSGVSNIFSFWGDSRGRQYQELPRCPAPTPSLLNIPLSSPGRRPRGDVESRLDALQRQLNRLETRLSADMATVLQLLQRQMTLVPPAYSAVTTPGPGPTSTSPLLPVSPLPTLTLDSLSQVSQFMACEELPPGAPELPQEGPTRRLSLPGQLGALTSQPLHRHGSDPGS

GI50 (SW480) | GI50 (HCT-116 [3]) | solubility [7] | logD [8] | fraction unbound [9] | SMILES | other results
0.7 µM | 700 nM |  |  |  | CC(=O)Nc1ccc2[nH]cc(-c3cc(NC4CC4)n4ncc(C#N)c4n3)c2c1 | IC50 [1]: 77 nM; IC50 [2]: 250 nM; IC50 [4]: < 3 nM; IC50 [5]: 14 µM; IC50 [6]: 5 nM
 | 2800 nM | 8 µM (≈ 3.23 µg/mL) | 2.6 | 0.041 | CC(=O)Nc1ccc2ccn(-c3cc(NCCCCO)n4ncc(C#N)c4n3)c2c1 | 
13 µM |  | > 1000 µM | 1.8 | 0.067 | CC(=O)Nc1ccc2ccn(-c3cc(NCCCN4CCCC4)n4ncc(C#N)c4n3)c2c1 | AUC [10]: 0.065 µM·h; Papp A→B (MDR1 [11]): ≤ 5 ×10⁻⁶ cm/s
2.5 µM | 2200 nM | 1 µM (≈ 0.387 µg/mL) | 2.2 | 0.124 | CC(=O)Nc1ccc2ccn(-c3cc(NC4COC4)n4ncc(C#N)c4n3)c2c1 | 
0.56 µM | 460 nM |  |  |  | CC(=O)Nc1ccc2ccn(-c3cc(Nc4ccn(C)n4)n4ncc(C#N)c4n3)c2c1 | 
1.1 µM | 700 nM |  |  |  | CC(=O)Nc1ccc2c(c1)c(-c1cc(NC3CC3)n3ncc(C#N)c3n1)cn2C | 
6.6 µM |  |  |  |  | COC(=O)CCn1cc(-c2cc(NC3CC3)n3ncc(C#N)c3n2)c2cc(NC(C)=O)ccc21 | 
 | 14000 nM |  |  |  | COc1ccc(-c2cc(NC3CC3)n3ncc(C#N)c3n2)cc1 | 
 | > 30000 nM |  |  |  | CC(=O)Nc1cc2c(ccn2-c2cc(NC3CC3)n3ncc(C#N)c3n2)cc1C | 
15 µM | 16000 nM |  |  |  | COc1ccncc1-c1cc(NC2CC2)n2ncc(C#N)c2n1 | 
> 30 µM |  | 2 µM (≈ 0.889 µg/mL) |  | 0.11 | CC(=O)Nc1ccc2ccn(-c3cc(NCCN4CCOCC4)n4ncc(C#N)c4n3)c2c1 | Papp A→B (MDR1 [11]): ≤ 5 ×10⁻⁶ cm/s
 | 16400 nM | < 1 µM | 2.5 | 0.018 | CS(=O)(=O)Cc1ccc2ccn(-c3cc(NC4CC4)n4ncc(C#N)c4n3)c2c1 | 
4.5 µM | 2700 nM |  |  |  | CC(=O)Nc1ccc2c(c1)c(-c1cc(NC3CC3)n3ncc(C#N)c3n1)cn2CCO | 

Further lines, the compound ahead of its results:

SMILES | GI50 (SW480) | GI50 (HCT-116 [3]) | solubility [7] | logD [8] | fraction unbound [9] | other results
CC(=O)N(C)c1ccc2ccn(-c3cc(NC4CC4)n4ncc(C#N)c4n3)c2c1 |  |  | < 1 µM | 2.9 |  | IC50 [1]: 34 nM; IC50 [2]: 1400 nM; CLint scaled [12]: 100 mL/min/kg; IC50 [4]: < 3 nM; IC50 [5]: > 30 µM; IC50 [6]: 11 nM
CC(=O)Nc1ccc2ccn(-c3cc(NCCCN(C)C)n4ncc(C#N)c4n3)c2c1 | 25 µM |  | 750 µM (≈ 312 µg/mL) | 1.6 | 0.1 | IC50 [1]: 1200 nM; IC50 [2]: 2600 nM; IC50 [4]: 60 nM; IC50 [5]: > 30 µM; IC50 [6]: 30 nM
CC(=O)Nc1cnc2ccn(-c3cc(NC4CC4)n4ncc(C#N)c4n3)c2c1 | 2.1 µM | 3000 nM |  |  |  | IC50 [2]: 1000 nM; IC50 [4]: 20 nM; IC50 [5]: > 30 µM; IC50 (Cytochrome P450 1A2): > 20000 nM; IC50 [6]: < 3 nM
CC(=O)Nc1ccc2c(c1)c(-c1cc(NC3CC3)n3ncc(C#N)c3n1)cn2CCCO | 3.2 µM | 2300 nM |  |  |  | 
CC(=O)Nc1ccc2ccn(-c3cc(NC4CC4)n4ncc(C#N)c4n3)c2c1 | 1 µM | 530 nM | < 10 µM | 3.3 | < 0.01 | Activity (HCT-116 [13]): Active; bioavailability [14]: 5%; IC50 [2]: 130 nM; IC50 [15]: 8.6 µM; CL/F [16]: 10 mL/min/kg; IC50 [4]: 30 nM; IC50 [5]: 26 µM; Papp A→B (MDR1 [17]): 22 ×10⁻⁶ cm/s; IC50 (Cytochrome P450 1A2): 100 nM
CC(=O)Nc1ccc2ccn(-c3cc(NCCN4CCCC4)n4ncc(C#N)c4n3)c2c1 |  |  | 15 µM (≈ 6.43 µg/mL) | 2.2 | 0.056 | 
COc1ccc(-c2cc(Nc3ccn(C)n3)n3ncc(C#N)c3n2)cc1 |  | 4500 nM |  |  |  | 
N#Cc1cnn2c(NC3CC3)cc(-n3ccc4ccc(CO)cc43)nc12 |  | 10100 nM | < 1 µM | 3.1 | 0.019 | 
CC(=O)Nc1ccc2c(c1)N(c1cc(NC3CC3)n3ncc(C#N)c3n1)CC2 | 0.73 µM | 530 nM |  |  |  | IC50 [15]: > 33 µM
CC(=O)Nc1ccc2c(c1)c(-c1cc(NC3CC3)n3ncc(C#N)c3n1)cn2CCC(=O)O |  |  |  |  |  | IC50 [2]: 6000 nM; IC50 [4]: 570 nM; IC50 [5]: > 30 µM
CC(=O)Nc1ccc2cnn(-c3cc(NC4CC4)n4ncc(C#N)c4n3)c2c1 | 5 µM | 3700 nM |  |  |  | IC50 [2]: 700 nM; IC50 [15]: > 33 µM; IC50 [4]: 50 nM; IC50 [5]: > 30 µM; IC50 [6]: 26 nM
N#Cc1cnn2c(N)cc(-c3cccs3)nc12 |  | > 30000 nM |  |  |  | 
N#Cc1cnn2c(N)cc(-c3ccccc3)nc12 |  | > 30000 nM |  |  |  | 

From ChEMBL document CHEMBL2062503, “Potent and Selective Inhibitors of CK2 Kinase Identified through Structure-Guided Hybridization” (ACS Med Chem Lett, 2012)
